KCNK3 inh: human KCNK3 channel inhibition, primary screen; O14649; CHO-KCNK3 thallium flux, FluxOR fluorescence; hits give low values; B-score at 10 µM; 0.84% of 340,000 active; AID 602410;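 active = B-score under library mean minus 4 SD, starting fluorescence ratio at most library mean plus 5 SD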;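 also: more negative B-score means stronger inhibition of thallium flux through KCNK3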
KCNQ1 pot: human KCNQ1 channel potentiation or activation | P51787 | CHO-K1 KCNQ1, thallium flux FluxOR fluorescence; hits give high values | B-score at 10 µM | 0.35% of 310,000 active;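 active = fluorescence ratio B-score, a plate-corrected score, at least three library SD, with initial intensity B-score within 5 SD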
Target sequence (P51787 whole entry, looked up): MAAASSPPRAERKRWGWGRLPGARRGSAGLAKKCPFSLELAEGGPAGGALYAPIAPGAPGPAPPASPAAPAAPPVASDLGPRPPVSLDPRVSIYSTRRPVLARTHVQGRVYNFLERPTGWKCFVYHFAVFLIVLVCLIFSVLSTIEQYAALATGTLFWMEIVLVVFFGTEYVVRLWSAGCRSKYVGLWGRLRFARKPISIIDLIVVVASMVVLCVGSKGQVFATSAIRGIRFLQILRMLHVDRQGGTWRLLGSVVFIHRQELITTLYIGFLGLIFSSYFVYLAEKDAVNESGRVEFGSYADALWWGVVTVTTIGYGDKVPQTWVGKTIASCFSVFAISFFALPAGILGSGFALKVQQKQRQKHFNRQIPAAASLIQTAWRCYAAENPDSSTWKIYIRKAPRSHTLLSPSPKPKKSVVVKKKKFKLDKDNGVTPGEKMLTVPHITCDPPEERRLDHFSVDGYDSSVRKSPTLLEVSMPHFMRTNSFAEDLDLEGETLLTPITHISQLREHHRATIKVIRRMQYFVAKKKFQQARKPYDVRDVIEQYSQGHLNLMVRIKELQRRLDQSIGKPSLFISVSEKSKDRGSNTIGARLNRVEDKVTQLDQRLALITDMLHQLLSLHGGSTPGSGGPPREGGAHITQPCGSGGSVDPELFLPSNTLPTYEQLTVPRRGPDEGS
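Test system: CHO-K1 cells stably expressing KCNQ1 / Medium: assay buffer / Also added: depolarizing K+/Tl+ stimulus, K2SO4 and Tl2SO4 each 12.5 mM in 5x stock / Incubation: 90 min dye loading and 20 min compound exposure, both at room temperature / Signal: thallium influx via FluxOR fluorescence, kinetic imaging / Evaluation: B score of baseline-normalized fluorescence ratio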
KCNK9 block: inhibitors of human KCNK9 two-pore domain potassium channel; Q9NPC2; AID 488922; HEK293 KCNK9, FluxOR thallium flux fluorescence; hits give low values; 1.2% of 310,000 active; B-score at 10 µM;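 active = ratio B-score over 3 SD below the library mean, with starting fluorescence within 5 SD of its mean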;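 also: negative B-score means less thallium flux so channel inhibition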
hERG rescue: shields human hERG channel from block by proarrhythmic agents; 0.51% of 310,000 active; activation (rescue from dofetilide block), less the hit threshold, % at 10 µM; Q12809; CHO-hERG, FluxOR thallium flux, dofetilide IC70 present;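 active = activation above the mean of controls blocked by dofetilide plus 5 SD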;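 also: thallium influx through hERG after potassium depolarization seen as dye fluorescence rise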
Kir21 inh: blocks the mouse Kir2.1 inward-rectifier potassium channel. P35561. HEK293-Kir2.1, FluxOR thallium flux fluorescence; hits give low values. B-score at 10 µM. 0.85% of 310,000 active;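 active = fluorescence ratio B-score at or below minus 3 SD of library scores, with starting-brightness B-score within 2 SD, cut at about -4.2 in these data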;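 also: channel flux triggered by added potassium and thallium sulfate stimulus; B-score of peak minus minimum fluorescence over baseline after thallium stimulus; more negative B-score means stronger Kir2.1 block with less thallium influx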
KCNQ1 block: blocks the human KCNQ1 potassium channel; P51787; CHO-K1 KCNQ1, FluxOR thallium flux fluorescence; hits give high values; AID 2642; 1.3% of 310,000 active; B-score at 10 µM;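 active = compounds whose thallium flux B-score, printed positive for inhibition, exceeds three library SD while starting fluorescence stays within three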;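 also: channel opened by potassium depolarization with thallium stimulus after 20 min compound exposure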
The depositor's hits bear a star; i = inactive; / = not tested or not shown. A selection: hits, their analogues and other compounds. The true share with any hit is near 3.7%.

SMILES	KCNK3 inh	KCNQ1 pot	KCNK9 block	hERG rescue	Kir21 inh	KCNQ1 block
C#CCNC(=O)C1=C[C@H](c2ccc(Br)cc2)[C@@H](CCCO)[C@H](OCC)O1	i	i	i	-7.1	-0.24	i
CCOC(=O)C1CCCN(C(=O)C(CCSC)NC(=O)COc2ccccc2)C1 (configuration not stated)	i	/	/	/	/	/
CC(C)(C)OC(=O)N1CCN(C(=O)c2ncn(Cc3ccccc3)c2C(=O)N2CCN(C(=O)OC(C)(C)C)CC2)CC1	i	/	/	/	/	/
O=[N+]([O-])c1cccc2c(N3CCCC3)ccnc12	i	i	i	-12.2	0.32	i
Cc1cccn2c(/C=N/OCc3ccc(F)cc3)c(-c3ccc(Cl)cc3)nc12	i	i	-7.77*	-10.9	-0.57	i
CCOc1ncccc1C(=O)Nc1cc(S(=O)(=O)N2CCCCCC2)ccc1OC	i	/	/	/	/	/
Fc1cccc2sc(Nc3nnc(-c4ccccc4)o3)nc12	i	66*	i	51.2*	-1.32	i
C#CCN(C(=O)c1cc(COc2cccc(C(F)(F)F)c2)on1)C1CCCCC1	i	i	i	-10.7	-0.31	i
COc1ccc(CN2CCC3CC2c2cc(-c4cccc(C)c4)ccc23)cc1 (configuration not stated)	i	/	/	/	/	/
N#CCC(=O)Nc1ccc(C(=O)OC(C(=O)Nc2cc(C(F)(F)F)ccc2Cl)c2ccccc2)cc1 (configuration not stated)	i	i	i	-9.3	2.56	i
Cc1cc(O)c(C(C)C)cc1NS(=O)(=O)c1ccccc1	i	i	i	-13.1	-6.77*	i
COc1ccccc1C=NNC(=O)c1ccccc1OCCOc1ccccc1	-10.2*	/	/	/	/	/
CCOC(=O)C1(CCOc2ccccc2)CCN(Cc2ccc(-n3cccn3)cc2)CC1	i	i	i	-31.3	-0.55	i
CCOc1ccc(C=NC23CN4CN(CN(C4)C2)C3)cc1	i	i	i	12.2*	-0.43	i
COc1ccc(NC(=O)c2cc(C)nn2-c2ccccc2)cc1	i	i	i	-3.4	-1.17	i
O=C(NCC1CCCO1)c1nn2c(C(F)(F)F)cc(-c3ccc(Br)o3)nc2c1Br (configuration not stated)	i	i	i	-8.6	-1.75	i
COc1ccc(/C=C2/C(=O)N(c3ccccc3)N=C2C)cc1	i	i	i	0.2	2.43	i
COc1ccc(CC(=O)NCc2nn(-c3ccccc3)nc2C)cc1OC	i	i	i	-4.8	1.49	i
Cc1ccc(/C=C/C(=O)c2ccccc(=O)c2O)cc1C	i	34*	i	9.1*	-0.38	i
CCCCCCC(=O)Nc1ccc(C(=O)N/N=C/c2cccnc2)cc1	i	i	i	-3.5	2.17	i
O=C(Nc1nc(-c2ccc(S(=O)(=O)N3CCCC3)cc2)cs1)c1cccs1	-10.6*	/	/	/	/	/
N#Cc1c(-c2ccccc2)c(-c2ccccc2)nn(CC(=O)NNC(=O)Nc2ccc(Cl)c(Cl)c2)c1=O	i	i	i	-11.7	0.59	i
COCCOC(=O)c1c(C)oc2ccc(O)c(CN3CCC(C)CC3)c12 (tested in a mixture with another compound)	i	/	/	/	/	/
O=C1CN(C(=O)CNCc2ccccc2Cl)c2ccccc2N1	i	i	i	-6.8	-0.18	i
C/C(=N\Nc1cccc([N+](=O)[O-])c1)c1cc(F)ccc1O	i	i	i	-9.9	-1.11	i
SMILES	KCNK3 inh	KCNQ1 pot	KCNK9 block	hERG rescue	Kir21 inh	KCNQ1 block
CC(C)NCC(O)Cn1c2c(c3ccccc31)CCc1c-2cnn1-c1ccccc1 (configuration not stated)	i	i	i	-18.1	-6.09*	i
CC(=O)Nc1c(C(=O)O)ccc(C)c1OCc1ccccc1	i	/	/	/	/	/
COC(=O)C1C(O)=C(C(C)=Nc2cccc3ccccc23)C(=O)CC1(C)C (configuration not stated)	i	i	i	-13.8	-0.11	i
COc1ccc(-n2c(=S)[nH]c3ccccc3c2=S)cc1	i	16*	i	0.2	-0.03	i
COc1ccc(-c2oc(NC(C)=O)c(C#N)c2-c2ccc(OC)cc2)cc1	i	i	i	-8.1	-2.41	i
CC1=CC2=NC(=O)/C(=C\c3cccn3CCOc3cc(C)cc(C)c3)C(=N)N2O1	i	i	-7.85*	-5.4	1.29	i
C=CCn1c(=NC(=O)C2COc3ccccc3O2)sc2cccc(OC)c21 (configuration not stated)	i	i	-7.37*	-12.6	1.62	i
CCCn1c(N)c(C(=O)CSc2nc3ccccc3s2)c(=O)[nH]c1=O	i	i	i	5.4*	1.06	i
CCn1c(=O)c(C(=O)Nc2ccsc2C(=O)OC)c(O)c2ccccc21	/	i	i	-10.1	0.33	i
COc1ccc(CN2CCC(C(=O)c3ccc(Cl)cc3)CC2)cc1	i	i	i	-14.7	-9.8*	i
CCCc1nn2c(=O)c(C(c3cccc(Cl)c3)c3c(O)nc4sc(CCC)nn4c3=O)c(O)nc2s1	i	i	i	6.1*	2.02	i
O=C(N[C@H]1C/C=C\C[C@@H](CC(=O)N(CCO)Cc2ccccc2)C(=O)NC[C@H](c2ccccc2)OC1=O)OCC1c2ccccc2-c2ccccc21	i	/	/	/	/	/
COc1ccc(C)cc1S(=O)(=O)N(C)CC(=O)NCc1ccccn1	i	i	i	-1.8	-0.03	i
Cc1ccc(C2=NN(C(=O)CCCC(=O)O)C(c3ccc4c(c3)OCO4)C2)cc1 (configuration not stated)	i	i	i	5.5*	0.9	i
CN(C)CCNC(=O)c1ccc(COc2ccc(Cl)cc2Cl)cc1	i	i	i	-27.0	-4.85*	i
O=[N+]([O-])c1ccc(CN2CCN(c3ccc([N+](=O)[O-])cc3)CC2)cc1	i	i	i	-5.6	0.87	i
O=C(CSc1nc2ccccc2s1)N1N=C(c2cccs2)CC1c1ccc(F)cc1 (configuration not stated)	i	i	-6.86*	-9.9	-0.92	i
O=C(Nc1ccc(Br)c2ccccc12)c1ccc2ccccc2c1O	i	i	i	-27.6	0.37	7*
O=C(COc1ccccc1/C=C1\SC(=O)NC1=O)Nc1ccc(F)cc1	i	i	i	-0.8	-0.83	i
Fc1ccc(CSc2nnc(Cc3sc(-c4ccccc4)nc3-c3ccccc3)o2)cc1	i	i	i	-14.2	-0.36	i

Source: PubChem BioAssay
